Active and inactive are the calls of the source. The calls are words filed in the database; no cut-off is given here.
Key:
[1] = tested on: CC(C)(C)OC(=O)NCC[C@H](NC(=O)[C@H](CC1CCCCC1)NC(=O)N1CCOCC1)C(=O)NCCNC(=O)OCC1c2ccccc2-c2ccccc21; assay: Ratio of Kcat/Km for recombinant cathepsin B
How it was run: (§1)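 Active-site-titrated (E-64) recombinant human cathepsins B, L, S and in-house cathepsin K, 10 nM final in pH 6.5 acetate/HEPES buffer with 300 mM NaCl, 0.001% Pluronic and L-cysteine; DMSO-dissolved Cy7/BHQ-3 quenched substrate 0.8–40 µM final (DMSO ≤1%); fluorescence read at 25 °C (λex 710, λem 767 nm); steady-state data fitted by non-linear least squares to Michaelis–Menten with substrate inhibition.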

[2] = tested on: CC(C)(C)OC(=O)NCC[C@H](NC(=O)[C@H](CC1CCCCC1)NC(=O)N1CCOCC1)C(=O)NCCNC(=O)OCC1c2ccccc2-c2ccccc21; assay: Activity at recombinant cathepsin B; how it was run: as §1
[3] = biological target: Neutrophil collagenase (Homo sapiens) (UniProt P22894); assay: Activity at MMP8
How it was run: (§2)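 Recombinant protease (10–40 nM final) incubated with 60.0 µM probe substrate; NIR fluorescence of cleaved quenched probe measured as in the in vitro cathepsin assay (λex 710 nm, λem 767 nm).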

Mus musculus [4] = assay: Activity at cathepsin S in zymosan-induced inflammatory paw edema mouse model assessed as ipsi/contralateral paw fluorescent signal at 20 uM, iv in presence of Dexamethasone; format: functional, organism-based
How it was run: (§3)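 Zymosan paw inflammation; groups n = 3. Dexamethasone 10 mg/kg oral in 0.6% methylcellulose/0.5% Tween80 1 day before zymosan, shortly after, and 1 h before probe; or E-64 10 or 30 mg/kg ip in 40% DMSO/PBS 2 days and 1 day before, shortly after zymosan, and 1 h before probe. Probe 20 µM iv (800 nmol/kg) 24 h post-zymosan; ipsi/contralateral paw fluorescence imaged.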

Mus musculus [5] = assay: Activity at cathepsin S in zymosan-induced inflammatory paw edema mouse model assessed as ipsi/contralateral paw fluorescent signal at 20 uM, iv after 10 mins; format: functional, organism-based
How it was run: (§4)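 Mice given zymosan in one hind paw (n = 3); 24 h later 20 µM probe in PBS iv via tail vein (800 nmol/kg). Under 1.5–2% isoflurane, body temperature held with heating pads; tail and upper body masked; images at 10 min, 1, 3, 6, 24 h; identical ROIs over both hind paws, ipsi/contralateral ratio.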

[6] = biological target: Stromelysin-1 (Homo sapiens) (UniProt P08254); assay: Activity at MMP3; how it was run: as §2
Mus musculus [7] = assay: Activity at cathepsin S in zymosan-induced inflammatory paw edema mouse model assessed as ipsi/contralateral paw fluorescent signal at 20 uM, iv after 180 mins; format: functional, organism-based; how it was run: as §4
[8] = biological target: Matrix metalloproteinase-14 (Homo sapiens) (UniProt P50281); assay: Activity at MMP14; how it was run: as §2
Mus musculus [9] = assay: Activity at cathepsin S in zymosan-induced inflammatory paw edema mouse model assessed as ipsi/contralateral paw fluorescent signal at 13.3 uM, iv after 24 hrs; format: functional, organism-based
[10] = biological target: Matrix metalloproteinase-9 (Homo sapiens) (UniProt P14780); assay: Activity at MMP9; how it was run: as §2
Mus musculus [11] = assay: Activity at cathepsin S in zymosan-induced inflammatory paw edema mouse model assessed as ipsi/contralateral paw fluorescent signal at 20 uM, iv in presence of 10 to 30 ug/ml E-64; format: functional, organism-based; settings: in the assay text read “10 to 30 mg/kg” for “10 to 30 ug/ml”; how it was run: as §3

Sequence of Neutrophil collagenase (Homo sapiens) (P22894 101-467 limits assumed): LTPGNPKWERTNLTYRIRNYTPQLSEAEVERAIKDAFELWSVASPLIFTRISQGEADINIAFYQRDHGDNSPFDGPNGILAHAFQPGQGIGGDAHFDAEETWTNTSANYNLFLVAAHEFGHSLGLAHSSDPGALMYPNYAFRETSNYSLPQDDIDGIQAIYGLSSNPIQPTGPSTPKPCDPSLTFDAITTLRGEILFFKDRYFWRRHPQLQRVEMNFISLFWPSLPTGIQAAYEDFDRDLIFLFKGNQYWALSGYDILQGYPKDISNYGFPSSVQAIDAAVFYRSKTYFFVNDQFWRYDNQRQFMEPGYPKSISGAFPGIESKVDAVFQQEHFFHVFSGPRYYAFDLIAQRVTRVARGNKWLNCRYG
Sequence of Stromelysin-1 (Homo sapiens) (P08254 100-477 limits assumed): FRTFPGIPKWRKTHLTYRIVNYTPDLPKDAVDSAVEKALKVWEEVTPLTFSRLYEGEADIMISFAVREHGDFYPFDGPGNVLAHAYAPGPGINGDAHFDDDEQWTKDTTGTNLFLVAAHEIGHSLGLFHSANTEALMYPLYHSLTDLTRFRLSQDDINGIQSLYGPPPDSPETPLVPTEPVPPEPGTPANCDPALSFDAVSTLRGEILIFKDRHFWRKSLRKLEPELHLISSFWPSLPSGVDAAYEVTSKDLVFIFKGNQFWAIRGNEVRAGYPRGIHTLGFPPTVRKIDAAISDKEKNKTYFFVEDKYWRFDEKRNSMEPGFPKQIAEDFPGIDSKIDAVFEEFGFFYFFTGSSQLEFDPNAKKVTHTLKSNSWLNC
Sequence of Matrix metalloproteinase-9 (Homo sapiens) (P14780 whole entry): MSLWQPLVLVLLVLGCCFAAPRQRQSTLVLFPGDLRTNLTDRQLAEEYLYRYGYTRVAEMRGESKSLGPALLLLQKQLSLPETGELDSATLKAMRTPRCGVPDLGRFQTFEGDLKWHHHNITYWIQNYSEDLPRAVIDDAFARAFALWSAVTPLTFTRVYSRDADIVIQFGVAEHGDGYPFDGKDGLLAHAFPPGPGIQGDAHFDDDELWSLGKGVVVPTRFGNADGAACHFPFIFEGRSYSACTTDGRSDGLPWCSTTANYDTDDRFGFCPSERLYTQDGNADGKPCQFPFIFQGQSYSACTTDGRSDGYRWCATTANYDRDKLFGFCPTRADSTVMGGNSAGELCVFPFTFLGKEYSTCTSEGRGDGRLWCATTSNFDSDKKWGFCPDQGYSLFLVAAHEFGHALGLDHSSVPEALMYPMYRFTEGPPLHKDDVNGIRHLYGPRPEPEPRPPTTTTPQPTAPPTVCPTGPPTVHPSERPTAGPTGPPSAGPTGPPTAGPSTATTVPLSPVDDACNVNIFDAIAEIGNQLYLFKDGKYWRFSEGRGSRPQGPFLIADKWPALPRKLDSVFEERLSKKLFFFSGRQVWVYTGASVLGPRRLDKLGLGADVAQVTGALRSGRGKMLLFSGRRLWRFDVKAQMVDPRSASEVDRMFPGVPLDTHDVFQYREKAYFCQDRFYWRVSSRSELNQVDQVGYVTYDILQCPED

Row | Activity [3] | Activity [6] | Activity [8] | Activity [10] | Compound | kcat/Km [1] [M⁻¹ s⁻¹] | Km [2] [mM] | Activity (Mus musculus [4]) | Activity (Mus musculus [5]) | Activity (Mus musculus [7]) | Activity (Mus musculus [9]) | Activity (Mus musculus [11])
1 | – | – | – | – | Cathepsin B (Homo sapiens) (from UniProt P07858) | 332 | 3.2 | – | – | – | – | –
2 | inactive | inactive | inactive | inactive | CCN(CC)c1ccc2nc3ccc(/N=N/c4ccc(N(C)CCCC(=O)NCCNC(=O)[C@H](CCNC(=O)CCCCCN5\C(=C/C=C/C=C/C=C/C6N(CC)c7ccc(S(=O)(=O)O)cc7C6(C)C)C(C)(C)c6cc(S(=O)(=O)[O-])ccc65)NC(=O)[C@H](CC5CCCCC5)NC(=O)N5CCOCC5)cc4)cc3[n+](-c3ccccc3)c2c1 (stereo partly specified) | – | – | inactive | Active | Active | Active | inactive

Source: ChEMBL document CHEMBL1667743, “Functional in vivo imaging of cysteine cathepsin activity in murine model of inflammation” (Bioorg Med Chem, 2011)
